Assay results published in the EternaBench riboswitch data.

Test system: MS2 coat protein
Assay: apparent Kd, MS2 coat protein; higher = weaker binding; RNA-MaP array; FMN 200 µM where present
How it was run: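 SNAP-549-labelled MS2 coat protein, doubled from 0.7 or 1.5 nM to 3 µM, was titrated over designs transcribed by stalled E. coli RNA polymerase on Illumina sequencing-chip clusters. Titrations were run without and then with constant ligand in 100 mM Tris-HCl pH 7.5, 80 mM KCl, 4 mM MgCl2, BSA, DTT, yeast tRNA and Tween-20. The apparent Kd is the median of filtered per-cluster fits to green signal normalised to red-channel RNA signal and control-cluster median Fmax.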

[1] = designed as: OFF switch for flavin mononucleotide, no ligand
[2] = ligand present: flavin mononucleotide, designed as: OFF switch for flavin mononucleotide
[3] = designed as: ON switch for flavin mononucleotide, no ligand
[4] = ligand present: flavin mononucleotide, designed as: ON switch for flavin mononucleotide

Row | Sequence | apparent Kd [1] [µM] | apparent Kd [2] [µM] | apparent Kd [3] [µM] | apparent Kd [4] [µM]
1 | UCCUCACAUGAGGAUCACCCAUGUCAGGAUAUACCCAAAGCUGCGAAAAUAUCCAGCUGUAGAAGGGACAGGCU | 0.0183 | 0.0201 |  | 
2 | CCAUGGCUGUGAGGAUAUGUCUGACAAAGUCAGACAGAAGGUACAUGAGGAUCACCCAUGUGAAGAAAACCACAUUUGCCAUGG | 0.006 | 0.00644 |  | 
3 | AGGAAGGGUGCUCCGGCGGGCCGAGCAGAAGGGUGAUUGGACAUGAGGAUCACCCAUGUAUAAACACAGGAUAUGCAAACGGGU |  |  | 0.305 | 0.0131
4 | AUCAGCUCUUCAGGAUAUACGUCACUGCGUCAGCAGUGUGGUAAGAUCACAUGAGGAUCACCCAUGUAGAAGGGACGAGCUGAU | 0.0122 | 0.173 |  | 
5 | AAUUAUUGAUGAGGAUAUUGUGGUGAAACACGACGAGAAGGCAUAUGUCACAUGAGGAUCACCCAUGUGAGCCUUGUGCAUAUA | 0.0199 | 0.0189 |  | 
6 | UGGUACAUCGCAGGAUAUCAUGUAGAUACAUGAGGAUCACCCAUGUCGAUGGAGACAUCGGAGAUUGAGAAGGGCGAUGUACCU |  |  | 0.907 | 0.0411
7 | GGGUACAUCGGAGGAUAUCAUGUAAAUACAUGAGGAUCACCCAUGUCGAUGGAGACCUCGGAGAUUGAGAAGGCCGAUGUACCG |  |  | 0.694 | 0.201
8 | UGCAGCGUGCACAUGAGGAUCACCCAUGUGCCAGUGAACGCACAGGAUAUGCAAUCGUACGGCUAGCAGAAGGGUGGGUCUCAC |  |  | 0.00765 | 0.00645
9 | CCCGCGUUUCGCGCCUACAUGAGGAUCACCCAUGUUUGUAGGCAGGAUAUCGUCCGCUCUGCGGGCGAGAAGGGCUGUUGUGGU |  |  | 0.0908 | 0.084
10 | AUAAUGUAAGGAUAUAUGAAUCACGGUGAUACACCGUGAAGAUAGAAGGUACAUGAGGAUCACCCAUGUAGGGC | 0.0505 | 0.22 |  | 
11 | GCCUCACAUGAGGAUCACCCAUGUCAGGAUAUCUCAGCCUCACAUCAAACAAGGCUUCAGAGAAGGGACGUAAA | 0.0374 | 0.0774 |  | 
12 | AAGUCGACGGUGAGGAUAUAGGUCGAACGACAGAUCUAGAAGGCACAUGAGGAUCACCCAUGUGGGUAACGUCG | 0.0196 | 0.0284 |  | 
13 | AGGUCACAUGAGGAUCACCCAUGUCAGGAUAUCGUCACUGGAGCUGCGGCUCCAGUGACGAGAAGGGAUAAUUA | 0.0455 | 0.0705 |  | 
14 | AAAGGUGCAGGAUAUGCGUGGAAAAAGUGUAUUCAAAAAAAACAUGAGGAUCACCCAUGUAGAAGGGUACCAAA | 0.0659 | 0.18 |  | 
15 | CUGUACAUAGGAUAUAGUUGUUUUUACAUGAGGAUCACCCAUGUUACUCCUCUCUCUCUUCUAGAAGGAUGUUUUU | 0.0798 | 0.0584 |  | 
16 | AAUUAUUAUUGAGGAUAUCGUAUUGAAACAAUACGAGAAGGCGGGAUAAACAUGAGGAUCACCCAUGUGAGCCUGAUGCUUGUG | 0.0181 | 0.0165 |  | 
17 | AAGAAACAUGAGGAUCACCCAUGUGAGGAUAUACGAUGCUAAGCGUAAGCUUAGUAUCGUAGAAGGCACAAAGG | 0.131 | 0.311 |  | 
18 | CACAAGAAAGUCGAAGGUUGAAGUAGAAGGUCUACAACAUGACAUGAGGAUCACCCAUGUGCUAAGAAGGAUAUGCUUUAAUCG | 0.00871 | 0.00712 |  | 
19 | UAAUUUAUACAGAAGGGAAACAUGAGGAUCACCCAUGACAUGAGGAUCACCCAUGUUUAAUUAUUUCAGGAUAUGUAAAAUAAU |  |  | 0.159 | 0.0704
20 | ACUUGUUAUUUAAUCAUUGAAUUGUAGGAUAUACUUACAUGAGGAUCACCCAUGUUAACAUGGAUGUAGAAGGACAUCUCAUUU | 0.0989 | 0.0551 |  | 
21 | AUUAAACAUGAGGAUCACCCAUGUCAACAAAGUCGAGGAUAUGGGCAAAUAAAAUAAGAACCAGAAGGCGACUAAU |  |  | 0.0227 | 0.016
22 | ACAUGACAAUCAGGAUAUCGACAUGAGGAUCACCCAUGUACGGGUGUCAAUCGAGAAGGGAUUGUAGCGCCAACUGAGACGUUU | 0.078 | 0.11 |  | 
23 | CAUGACAAAGGAUAUACAUGAGGAUCACCCAUGUGGUCAUGGAAGUACGUGUUCUCACGUAGAAGGUUGCAGGG | 0.0128 | 0.0249 |  | 
24 | AUACCACGAGGAUAUCGUCUCUCCCACAUGAGGAUCACCCAUGUUAUCCAUGUUUCGUUUCGAGAAGGCGUGGGUU | 0.0833 | 0.0702 |  | 
25 | AGUAUGCGGCAGGAUAUCCAUCCGCGGUGUGGUGGAGAAGGGCUGACAUGAGGAUCACCCAUGUGCGUCCUGUA | 0.0236 | 0.0379 |  | 
26 | UCGGCGCGAGGAUAUACGUUUGCUUUUUAGGAUCGUGGCGUACAUGAGGAUCACCCAUGUAGAAGGCGCGCCGC | 0.0138 | 0.0203 |  | 
27 | UUGGACGUCGUAGGAUAUGUAGGAUAUUCCCACAUGAGGAUCACCCAUGUUGACAUGGAAGAAGGACAGAAGGACGAUGUCCAU |  |  | 0.00405 | 0.00347
